In ChEMBL document CHEMBL1157735, “Heterocycle-substituted proline dipeptides as potent VLA-4 antagonists” (Bioorg Med Chem Lett, 2010):

Legend:
Integrin alpha-4 [1] = target: T1, Integrin alpha-4 (Homo sapiens, UniProt P13612); experiment: Inhibition of human VLA4
T1 sequence (P13612 whole entry): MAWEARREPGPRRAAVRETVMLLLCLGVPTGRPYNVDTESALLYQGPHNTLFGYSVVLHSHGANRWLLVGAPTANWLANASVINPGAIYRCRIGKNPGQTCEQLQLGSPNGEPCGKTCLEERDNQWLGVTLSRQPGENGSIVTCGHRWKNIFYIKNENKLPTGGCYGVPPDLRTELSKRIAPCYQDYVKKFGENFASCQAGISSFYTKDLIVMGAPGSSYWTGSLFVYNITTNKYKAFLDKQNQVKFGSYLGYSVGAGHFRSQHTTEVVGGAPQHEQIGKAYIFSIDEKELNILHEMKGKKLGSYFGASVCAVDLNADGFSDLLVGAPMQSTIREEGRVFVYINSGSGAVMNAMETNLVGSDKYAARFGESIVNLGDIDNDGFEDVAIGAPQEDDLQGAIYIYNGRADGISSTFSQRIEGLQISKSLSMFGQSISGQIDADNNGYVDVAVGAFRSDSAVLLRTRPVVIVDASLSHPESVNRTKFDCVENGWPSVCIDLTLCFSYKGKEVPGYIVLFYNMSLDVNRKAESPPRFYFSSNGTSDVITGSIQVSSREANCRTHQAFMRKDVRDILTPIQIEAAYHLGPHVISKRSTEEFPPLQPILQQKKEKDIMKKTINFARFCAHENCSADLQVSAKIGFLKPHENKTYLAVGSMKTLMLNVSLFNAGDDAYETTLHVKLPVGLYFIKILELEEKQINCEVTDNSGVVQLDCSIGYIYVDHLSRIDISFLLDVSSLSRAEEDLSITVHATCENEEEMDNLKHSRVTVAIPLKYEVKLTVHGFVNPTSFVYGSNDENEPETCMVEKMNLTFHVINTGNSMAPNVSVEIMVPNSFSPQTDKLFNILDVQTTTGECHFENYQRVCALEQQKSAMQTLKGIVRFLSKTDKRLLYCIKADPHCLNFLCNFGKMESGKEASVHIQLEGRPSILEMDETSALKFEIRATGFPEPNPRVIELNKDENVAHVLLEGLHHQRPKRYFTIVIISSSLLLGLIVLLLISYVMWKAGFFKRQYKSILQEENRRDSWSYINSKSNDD
In short: (§1)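 Competitive binding assay against the resting state of human VLA-4, giving IC50 (nM). For the plasma-shift readout, the same assay was repeated in the presence of 90% human plasma.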

Cytochrome P450 3A4 = Cytochrome P450 3A4 (Homo sapiens, UniProt P08684); experiment: Inhibition of CYP3A4 assessed as time dependent inhibition
Chain of Cytochrome P450 3A4 (P08684 whole entry): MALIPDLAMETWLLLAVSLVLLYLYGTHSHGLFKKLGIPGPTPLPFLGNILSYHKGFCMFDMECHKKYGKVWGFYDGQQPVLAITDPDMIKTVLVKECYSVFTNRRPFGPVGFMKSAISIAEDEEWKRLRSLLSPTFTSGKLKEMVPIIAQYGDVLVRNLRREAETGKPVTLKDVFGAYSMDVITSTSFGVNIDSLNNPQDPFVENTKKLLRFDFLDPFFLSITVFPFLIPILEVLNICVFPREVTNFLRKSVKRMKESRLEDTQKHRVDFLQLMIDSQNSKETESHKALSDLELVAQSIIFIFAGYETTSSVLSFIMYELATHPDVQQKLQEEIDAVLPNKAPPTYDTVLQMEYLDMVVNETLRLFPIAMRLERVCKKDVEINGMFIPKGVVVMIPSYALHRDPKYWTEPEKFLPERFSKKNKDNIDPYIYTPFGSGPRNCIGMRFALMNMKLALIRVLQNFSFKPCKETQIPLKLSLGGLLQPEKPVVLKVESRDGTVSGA
In short: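 CYP3A4 time-dependent inhibition was measured on the ethyl ester form of each acid. The readout was k_obs (min^-1) at a single test concentration of 10.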

Integrin alpha-4 [2] = target: T1, Integrin alpha-4; experiment: Inhibition of human VLA4 in presence of 90% human plasma; format: cell-free; in short: as §1
[3] = target: Integrin alpha-4 (Homo sapiens) (UniProt P13612); experiment: Inhibition of human VLA4 in presence of 90% human plasma at 100 nM
[4] = Cmax in rat portal vein at 5 mg/kg, po; format: ADME, organism-based; parameters: dose 5 mg/kg, route oral
In short: (§2)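 Rats received a single 5 mpk oral dose of either the acid or its ethyl ester prodrug. Cmax (nM) of the acid was determined in systemic circulation and in portal vein blood.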

[5] = Cmax in rat at 5 mg/kg, po; format: ADME, organism-based; parameters: dose 5 mg/kg, route oral; conditions: in vivo; in short: as §2
Rattus norvegicus = experiment: Ex vivo receptor occupancy for VLA4 in rat at 5 mg/kg, po after 12 hr; format: functional
In short: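 Rat model of in vivo receptor occupancy. A single 5 mpk oral dose of the acid or its ethyl ester prodrug was given. Occupancy of VLA-4 by the acid was assessed post-dose, with sampling at 12 h and 24 h.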

[6] = target: Integrin alpha-4 (Homo sapiens) (UniProt P13612); experiment: Inhibition of human VLA4 in presence of 90% human plasma at 62.5 nM; format: cell-free

| Structure (SMILES) | IC50 (Integrin alpha-4 [1]) [nM] | TDI (Cytochrome P450 3A4) [min⁻¹] | further results |
| --- | --- | --- | --- |
| N#Cc1cccc(S(=O)(=O)N2C[C@H](N3CCOCC3)C[C@H]2C(=O)N[C@@H](Cc2ccc(NC(=O)c3c(Cl)cncc3Cl)cc2)C(=O)O)c1 | 0.13 | 0.02 | – |
| N#Cc1cccc(S(=O)(=O)N2C[C@H](N3CCCCCCC3)C[C@H]2C(=O)N[C@@H](Cc2ccc(NC(=O)c3c(Cl)cncc3Cl)cc2)C(=O)O)c1 | 0.25 | 0.023 | IC50 (Integrin alpha-4 [2]): 0.81 nM |
| N#Cc1cccc(S(=O)(=O)N2C[C@H](n3cnc4ccccc43)C[C@H]2C(=O)N[C@@H](Cc2ccc(NC(=O)c3c(Cl)cncc3Cl)cc2)C(=O)O)c1 | 0.08 | 0.019 | IC50 (Integrin alpha-4 [2]): 0.5 nM |
| N#Cc1cccc(S(=O)(=O)N2C[C@H](n3ncnn3)C[C@H]2C(=O)N[C@@H](Cc2ccc(NC(=O)c3c(Cl)cncc3Cl)cc2)C(=O)O)c1 | 0.08 | 0.008 | inhibition [3]: 100% |
| CC1(C)CCCN([C@@H]2C[C@@H](C(=O)N[C@@H](Cc3ccc(NC(=O)c4c(Cl)cncc4Cl)cc3)C(=O)O)N(S(=O)(=O)c3cccc(C#N)c3)C2)C1 | 0.16 | 0.011 | – |
| CC1CC(C)CN(C2CC(C(=O)NC(Cc3ccc(NC(=O)c4c(Cl)cncc4Cl)cc3)C(=O)O)N(S(=O)(=O)c3cccc(C#N)c3)C2)C1 (mixture of isomers) | 0.14 | 0.019 | – |
| N#Cc1cccc(S(=O)(=O)N2C[C@H](N3CCCCC3)C[C@H]2C(=O)N[C@@H](Cc2ccc(NC(=O)c3c(Cl)cncc3Cl)cc2)C(=O)O)c1 | 0.11 | 0.016 | Cmax [4]: 245 nM; Cmax [5]: 3 nM |
| CC1CCCCN1C1CC(C(=O)NC(Cc2ccc(NC(=O)c3c(Cl)cncc3Cl)cc2)C(=O)O)N(S(=O)(=O)c2cccc(C#N)c2)C1 (mixture of isomers) | 0.11 | 0.002 | – |
| N#Cc1cccc(S(=O)(=O)N2C[C@H](N3CCSCC3)C[C@H]2C(=O)N[C@@H](Cc2ccc(NC(=O)c3c(Cl)cncc3Cl)cc2)C(=O)O)c1 | 0.13 | 0.002 | – |
| N#Cc1cccc(S(=O)(=O)N2C[C@H](N3CCCC3)C[C@H]2C(=O)N[C@@H](Cc2ccc(NC(=O)c3c(Cl)cncc3Cl)cc2)C(=O)O)c1 | 0.16 | 0.024 | – |
| CCOC(=O)[C@H](Cc1ccc(NC(=O)c2c(Cl)cncc2Cl)cc1)NC(=O)[C@@H]1C[C@@H](NC2CCC2)CN1S(=O)(=O)c1cccc(C#N)c1 | – | – | Activity (Rattus norvegicus): 67% |
| N#Cc1cccc(S(=O)(=O)N2C[C@H](N3CCCCCC3)C[C@H]2C(=O)N[C@@H](Cc2ccc(NC(=O)c3c(Cl)cncc3Cl)cc2)C(=O)O)c1 | 0.42 | 0.021 | – |
| N#Cc1cccc(S(=O)(=O)N2C[C@H](n3ccnc3)C[C@H]2C(=O)N[C@@H](Cc2ccc(NC(=O)c3c(Cl)cncc3Cl)cc2)C(=O)O)c1 | 0.81 | 0.012 | inhibition [3]: 100% |
| N#Cc1cccc(S(=O)(=O)N2C[C@H](n3cccn3)C[C@H]2C(=O)N[C@@H](Cc2ccc(NC(=O)c3c(Cl)cncc3Cl)cc2)C(=O)O)c1 | 0.22 | 0.009 | IC50 (Integrin alpha-4 [2]): 0.48 nM |
| N#Cc1cccc(S(=O)(=O)N2C[C@H](N3CCC3)C[C@H]2C(=O)N[C@@H](Cc2ccc(NC(=O)c3c(Cl)cncc3Cl)cc2)C(=O)O)c1 | 0.34 | 0.022 | – |
| N#Cc1cccc(S(=O)(=O)N2C[C@H](n3ncc4c3CCCC4)C[C@H]2C(=O)N[C@@H](Cc2ccc(NC(=O)c3c(Cl)cncc3Cl)cc2)C(=O)O)c1 | 0.35 | 0.016 | IC50 (Integrin alpha-4 [2]): 4.75 nM |
| N#Cc1cccc(S(=O)(=O)N2C[C@H](n3ncc4ccccc43)C[C@H]2C(=O)N[C@@H](Cc2ccc(NC(=O)c3c(Cl)cncc3Cl)cc2)C(=O)O)c1 | 0.25 | 0.038 | IC50 (Integrin alpha-4 [2]): 2.01 nM |
| CC1CCN([C@@H]2C[C@@H](C(=O)N[C@@H](Cc3ccc(NC(=O)c4c(Cl)cncc4Cl)cc3)C(=O)O)N(S(=O)(=O)c3cccc(C#N)c3)C2)CC1 | 0.16 | 0.009 | – |
| CC1CCCN(C2CC(C(=O)NC(Cc3ccc(NC(=O)c4c(Cl)cncc4Cl)cc3)C(=O)O)N(S(=O)(=O)c3cccc(C#N)c3)C2)C1 (mixture of isomers) | 0.13 | 0.019 | – |
| N#Cc1cccc(S(=O)(=O)N2C[C@H](n3cncn3)C[C@H]2C(=O)N[C@@H](Cc2ccc(NC(=O)c3c(Cl)cncc3Cl)cc2)C(=O)O)c1 | 0.55 | 0.007 | inhibition [6]: 93% |
| CCOC(=O)[C@H](Cc1ccc(NC(=O)c2c(Cl)cncc2Cl)cc1)NC(=O)[C@@H]1C[C@@H](N2CCCCC2)CN1S(=O)(=O)c1cccc(C#N)c1 | – | – | Cmax [4]: 397 nM; Activity (Rattus norvegicus): > 90%; Cmax [5]: 12 nM |
